Source: ChEMBL document CHEMBL1122206, “Use of adenine nucleotide derivatives to assess the potential of exo-active-site-directed reagents as species- or isozyme-specific enzyme inactivators. 5. Interactions of adenosine 5'-triphosphate derivatives with rat pyruvate kinases, Escherichia coli thymidine kinase, and yeast and rat …” (1982)

Assays:
[1] = target: T1, Hexokinase-2 (Rattus norvegicus) (UniProt P27881); test: Time dependent inhibition of hexokinase 2 activity after 6 h, at 5 mM compound
T1 sequence (whole entry): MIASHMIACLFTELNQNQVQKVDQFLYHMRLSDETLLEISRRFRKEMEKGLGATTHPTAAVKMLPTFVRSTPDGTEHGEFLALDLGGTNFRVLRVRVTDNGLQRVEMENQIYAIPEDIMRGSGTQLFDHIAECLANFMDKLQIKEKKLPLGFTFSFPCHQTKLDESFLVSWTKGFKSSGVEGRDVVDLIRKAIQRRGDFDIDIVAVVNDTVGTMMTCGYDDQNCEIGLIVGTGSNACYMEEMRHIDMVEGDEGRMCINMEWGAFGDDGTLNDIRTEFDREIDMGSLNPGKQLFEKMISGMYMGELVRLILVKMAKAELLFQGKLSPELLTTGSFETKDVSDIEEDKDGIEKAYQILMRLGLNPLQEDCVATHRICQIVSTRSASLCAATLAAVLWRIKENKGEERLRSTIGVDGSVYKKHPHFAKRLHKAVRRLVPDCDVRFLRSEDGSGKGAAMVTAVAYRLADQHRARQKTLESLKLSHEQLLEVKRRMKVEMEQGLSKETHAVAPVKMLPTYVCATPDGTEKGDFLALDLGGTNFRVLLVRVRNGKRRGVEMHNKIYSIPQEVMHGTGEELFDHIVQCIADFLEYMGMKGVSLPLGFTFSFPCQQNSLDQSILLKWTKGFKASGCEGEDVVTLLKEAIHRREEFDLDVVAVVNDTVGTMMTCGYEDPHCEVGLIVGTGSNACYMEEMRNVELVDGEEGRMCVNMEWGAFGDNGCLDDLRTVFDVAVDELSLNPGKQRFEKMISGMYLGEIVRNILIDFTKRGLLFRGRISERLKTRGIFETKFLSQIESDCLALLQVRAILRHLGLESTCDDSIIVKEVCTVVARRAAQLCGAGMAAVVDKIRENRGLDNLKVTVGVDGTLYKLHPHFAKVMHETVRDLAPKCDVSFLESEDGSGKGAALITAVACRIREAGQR

[2] = Substrate concentration for half maximal velocity was reported for rat hexokinase I
Method in brief: (§1)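 Coupled glucose-6-phosphate dehydrogenase/NADP assay: A340 rate at 22 °C in 0.05 M Tris-HCl pH 7.6 with 6.6 mM MgCl2, 10 mM α-D-glucose and 0.93 mM NADP, nucleotide varied. KM was taken from linear double-reciprocal plots. Rat HK I and III came from electrofocused, dialysed liver extract, HK II from dialysed muscle extract, and yeast HK was isoelectric-focused.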

[3] = Compound was tested for substrate constants with rat hexokinase. Maximal velocity Vmax was reported
Method in brief: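 Rat HK I and HK III came from liver extract of an adult male Sprague-Dawley rat and were separated by electrofocusing and dialysed; HK II was dialysed muscle extract. The coupled assay ran at 22 °C in 0.05 M Tris-HCl pH 7.6 with 6.6 mM MgCl2, 10 mM glucose, 0.93 mM NADP and G6P dehydrogenase, read at 340 nm. Constants came from linear double-reciprocal plots.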

Saccharomyces cerevisiae = test: Compound was tested for time dependent inhibition of hexokinase activity after 6 hr, at 0 degrees celsius, with 10 mM ATP derivative in yeast hexokinase
[4] = target: T2, Hexokinase-1 (Rattus norvegicus) (UniProt P05708); test: Substrate activity for rat hexokinase I as 1:1 Mg complex at 5.0 mM
T2 sequence (whole entry): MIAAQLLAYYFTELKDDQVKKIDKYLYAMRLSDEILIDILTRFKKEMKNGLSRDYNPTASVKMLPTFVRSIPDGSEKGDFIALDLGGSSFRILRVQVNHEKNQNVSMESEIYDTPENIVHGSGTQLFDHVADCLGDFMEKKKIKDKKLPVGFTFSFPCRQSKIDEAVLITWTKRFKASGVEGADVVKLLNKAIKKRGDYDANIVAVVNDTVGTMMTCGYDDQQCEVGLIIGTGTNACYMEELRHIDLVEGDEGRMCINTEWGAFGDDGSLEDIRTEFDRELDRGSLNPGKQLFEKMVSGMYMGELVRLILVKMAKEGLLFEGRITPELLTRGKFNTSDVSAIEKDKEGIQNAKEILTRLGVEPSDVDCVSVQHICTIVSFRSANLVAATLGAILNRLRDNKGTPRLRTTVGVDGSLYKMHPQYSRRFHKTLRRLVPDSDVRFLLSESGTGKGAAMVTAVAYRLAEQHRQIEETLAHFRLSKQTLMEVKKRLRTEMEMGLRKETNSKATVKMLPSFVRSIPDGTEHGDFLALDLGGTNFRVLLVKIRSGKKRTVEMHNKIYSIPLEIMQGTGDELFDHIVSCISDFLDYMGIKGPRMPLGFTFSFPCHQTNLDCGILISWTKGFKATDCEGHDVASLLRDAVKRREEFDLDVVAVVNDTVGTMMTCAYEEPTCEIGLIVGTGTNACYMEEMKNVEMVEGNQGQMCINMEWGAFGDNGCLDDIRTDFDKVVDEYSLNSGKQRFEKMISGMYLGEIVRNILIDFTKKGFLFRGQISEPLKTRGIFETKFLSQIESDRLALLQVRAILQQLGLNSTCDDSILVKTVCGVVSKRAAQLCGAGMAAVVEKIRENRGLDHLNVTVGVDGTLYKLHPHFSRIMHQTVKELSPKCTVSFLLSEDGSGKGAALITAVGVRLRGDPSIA
Method in brief: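 Hexokinase activity read at 22 °C as A340 change, coupled to glucose-6-phosphate dehydrogenase, in 0.05 M Tris-HCl pH 7.6 with 6.6 mM MgCl2, 10 mM α-D-glucose and 0.93 mM NADP. Donor was 5.0 mM MgATP derivative (1:1 Mg complex) in place of ATP. Yeast HK was isoelectric-focused. Rat HK I and III came from electrofocused liver extract, HK II from dialysed muscle extract.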

[5] = Substrate concentration for half maximal velocity was reported for rat hexokinase II
Method in brief: as §1

[6] = target: T2, Hexokinase-1 (Rattus norvegicus); test: Time dependent inhibition of Hexokinase type I activity after 6 h, at 22 degrees celsius, at 5 mM compound
[7] = Substrate concentration for half maximal velocity was reported for rat hexokinase III
Method in brief: as §1

Nc1ncnc2c1ncn2[C@@H]1O[C@H](COP(=O)(O)OP(=O)(O)OP(=O)(O)O)[C@@H](O)[C@H]1O
inhibition [1]: 0% | Km [2]: 440 µM | Vmax [3]: 100% | inhibition (Saccharomyces cerevisiae): 0% | Relative velocity [4]: 1 | Km [5]: 710 µM | inhibition [6]: 0% | Km [7]: 910 µM
